Laboratory results from PMC3788622 (Journal of Medicinal Chemistry, 2013).
Entries after “also recorded” stand apart in the source; their conditions may differ.

Columns and labels:
[1] = tested on: p53; experiment: p53 protein ELISA; assay type: cell-based; conditions: LNCaP cells, 1 μM, 24 h
Method in brief: (§1)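 LNCaP cells were treated with 10 μM test compound for 72 h. Controls were DMSO vehicle and 1 μM doxorubicin for 24 h. RPB1 was measured with an RPB1-specific ELISA kit and total p53 with a pan-p53 ELISA kit, each following the kit instructions, in biological triplicates.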

[2] = tested on: RPB1; experiment: RPB1 protein ELISA; assay type: cell-based; conditions: LNCaP cells, 1 μM, 24 h
Method in brief: as §1

[3] = Serum levels after subcutaneous injection; assay type: in vivo, mouse; conditions: male C57BL/6J mice, 10 mg/kg sc
[4] = tested on: male C57BL/6J mice; experiment: Serum markers of liver and kidney damage after single subcutaneous injection; assay type: in vivo, mouse; conditions: single sc dose 1, 3, 10 mg/kg; dose stated in the value
Method in brief: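 All mice from the single sc dose groups (1, 3, 10 mg/kg in 25% DMSO/saline, n = 4, 9-day observation) were bled retro-orbitally. Serum was obtained by centrifugation at 6000 rpm for 5 min. ALT, AST, total bilirubin, BUN and creatinine were measured externally, blinded to animal identity.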

[5] = tested on: male C57BL/6J mice; experiment: Escalating single dose subcutaneous injections: animal weight and behavior; assay type: in vivo, mouse; conditions: single sc injection at 1, 3, and 10 mg/kg, observed 9 days
Method in brief: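 Male C57BL/6J mice, 8 weeks old, were acclimatised 3 days after arrival. Groups of four received one sc dose of 1, 3 or 10 mg/kg in up to 200 μL 25% DMSO/saline. Doses were set by UV/vis using ε 69 500 M–1·cm–1 near 315 nm. Mice were weighed daily for 9 days, then sacrificed. Humane end point was visible duress or weight loss over 15% of starting weight.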

[6] = tested on: male C57BL/6J mice; experiment: Histopathology after single subcutaneous injection; assay type: in vivo, mouse
Method in brief: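 After the single sc dose (1, 3 or 10 mg/kg, 25% DMSO/saline, 9-day observation), two representative mice per group were fixed in 10% formalin. A veterinary pathologist examined cecum, duodenum, heart, ileum, kidney, liver, lung, pancreas, spleen and stomach, blinded to animal identity.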

[7] = tested on: male C57BL/6J mice; experiment: Serum markers of liver and kidney damage after multiple subcutaneous injections; assay type: in vivo, mouse; conditions: 1 mg/kg sc every 3 days, three injections
Method in brief: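 Male C57BL/6J mice, 8 weeks old, were dosed in groups of three with 1 mg/kg sc every 3 days for three injections and sacrificed 2 days after the last. Weight was recorded on injection days and at the end point. Retro-orbital blood was spun at 6000 rpm for 5 min. Serum ALT, AST, total bilirubin, BUN and creatinine were assayed blinded.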

[8] = tested on: male C57BL/6J mice; experiment: Histopathology after multiple subcutaneous injections; assay type: in vivo, mouse; conditions: 1 mg/kg sc every 3 days, three injections
[9] = tested on: liver tissue of male C57BL/6J mice; experiment: Liver uptake of fluorescein-polyamide conjugates; assay type: in vivo, mouse; conditions: 50 nmol (∼3 mg/kg), sacrificed 24 h later

For COc1cccc2c1C(=O)c1c(O)c3c(c(O)c1C2=O)C[C@@](O)(C(=O)CO)C[C@@H]3O[C@H]1C[C@H](N)[C@H](O)[C@H](C)O1 [doxorubicin, reference compound], the “Cellular level of p53 protein” value [1] was “increases” and the RPB1 protein level [2] was “decreases”.

In the case of Cn1cc2cc1C(=O)NCCCC(=O)Nc1cn(C)c(n1)C(=O)Nc1cc(n(C)c1)C(=O)Nc1cc(n(C)c1)C(=O)Nc1cc(n(C)c1)C(=O)NCC[C@@H](N)C(=O)Nc1cn(C)c(n1)C(=O)Nc1cc(n(C)c1)C(=O)Nc1cc(n(C)c1)C(=O)N2 [Polyamide 5], the “Serum bioavailability after subcutaneous injection” value [3] is reported as “bioavailable”, the “Elevation of serum markers of liver and kidney damage (in words)” value [4] is reported as “caused levels of ALT and AST to increase in a dose-dependent manner” and the Weight loss [5] is reported as “did not cause significant weight loss; also recorded: less effect on animal weight than 1”. For the same molecule, the “Organ toxicity by histopathology, overall” value ([6]; single sc dose, any dose level tested (1, 3, 10 mg/kg)) was “did affect the kidney and liver”.

In the case of CN(CCCNC(=O)c1cccc(C(=O)O)c1)CCCNC(=O)c1cc(NC(=O)c2cc(NC(=O)c3cc(NC(=O)c4nc(NC(=O)C[C@@H](N)CNC(=O)c5cc(NC(=O)c6cc(NC(=O)c7cc(NC(=O)c8nccn8C)cn7C)cn6C)cn5C)cn4C)cn3C)cn2C)cn1C [Polyamide 2, ImPyPyPy-3-(R)^H2Nγ-ImPyPyPy∼NHMe∼IPA], the “Elevation of serum markers of liver and kidney damage (in words)” value [4] is reported as “severe elevation of AST, ALT, and total bilirubin at 10 mg/kg and to a lesser extent at 3 mg/kg; also recorded: elevated BUN at 10 mg/kg”, the Weight loss [5] is reported as “significant weight loss only at 10 mg/kg” and the “Kidney lesions by histopathology (in words)” value ([6]; single sc dose 3 mg/kg) is reported as “Moderate atypical tubular regeneration (karyomegaly, tubular attenuation, mitotic figures) and/or tubular epithelial necrosis and apoptosis”. For the same molecule, the “Liver lesions by histopathology (in words)” value ([6]; single sc dose 3 mg/kg) was “Mild hepatocellular necrosis and apoptosis”, the “Liver lesions by histopathology (in words)” value ([6]; single sc dose 10 mg/kg) was “diffuse hepatocellular necrosis and apoptosis” and the “Spleen lesions by histopathology (in words)” value ([6]; single sc dose 10 mg/kg) was “Mild lymphoid apoptosis in the white pulp of the spleen”. The “Alteration of liver and kidney serum markers (in words)” value [7] was “elevated AST and ALT”, the “Kidney lesions by histopathology (in words)” value [8] was “mild variable tubular attenuation, karyomegaly, and epithelial necrosis and apoptosis” and the “Liver lesions by histopathology (in words)” value [8] was “mild multifocal hepatocellular necrosis and apoptosis”.

For CC(=O)N[C@@H](CNC(=O)c1cc(NC(=O)c2cc(NC(=O)c3cc(NC(=O)c4nccn4C)cn3C)cn2C)cn1C)CC(=O)Nc1cn(C)c(C(=O)Nc2cc(C(=O)Nc3cc(C(=O)Nc4cc(C(=O)NCCCN(C)CCCNC(=S)Nc5ccc(-c6c7ccc(=O)cc-7oc7cc(O)ccc67)c(C(=O)O)c5)n(C)c4)n(C)c3)n(C)c2)n1 [Polyamide 9], the “Nuclear fluorescence in liver sections” value [9] was “the most intense nuclear fluorescence in liver sections”.

For CC(=O)N[C@H](CCNC(=O)c1cc(NC(=O)c2cc(NC(=O)c3cc(NC(=O)c4nccn4C)cn3C)cn2C)cn1C)C(=O)Nc1cn(C)c(C(=O)Nc2cc(C(=O)Nc3cc(C(=O)Nc4cc(C(=O)NCCCN(C)CCCNC(=S)Nc5ccc(-c6c7ccc(=O)cc-7oc7cc(O)ccc67)c(C(=O)O)c5)n(C)c4)n(C)c3)n(C)c2)n1 [Polyamide 8], the “Nuclear fluorescence in liver sections” value [9] was “less nuclear fluorescence in liver sections than the other FITC–polyamide conjugates”.
